Source: ChEMBL document CHEMBL4346737, “Synthesis and evaluation of tetrahydropyrazolopyridine inhibitors of anion exchange protein SLC26A4 (pendrin)” (Bioorg Med Chem Lett, 2019)

Assays:
Pendrin [1] = target: T1, Pendrin (Mus musculus, UniProt Q9R155); assay: Inhibition of mouse PDS stably expressed in FRT cells coexpressing EYFP-H148Q/I152L/F46L assessed as reduction in I-/Cl- exchange incubated for 10 mins by fluorescence based assay; type: cell-based
T1 sequence (Q9R155 whole entry): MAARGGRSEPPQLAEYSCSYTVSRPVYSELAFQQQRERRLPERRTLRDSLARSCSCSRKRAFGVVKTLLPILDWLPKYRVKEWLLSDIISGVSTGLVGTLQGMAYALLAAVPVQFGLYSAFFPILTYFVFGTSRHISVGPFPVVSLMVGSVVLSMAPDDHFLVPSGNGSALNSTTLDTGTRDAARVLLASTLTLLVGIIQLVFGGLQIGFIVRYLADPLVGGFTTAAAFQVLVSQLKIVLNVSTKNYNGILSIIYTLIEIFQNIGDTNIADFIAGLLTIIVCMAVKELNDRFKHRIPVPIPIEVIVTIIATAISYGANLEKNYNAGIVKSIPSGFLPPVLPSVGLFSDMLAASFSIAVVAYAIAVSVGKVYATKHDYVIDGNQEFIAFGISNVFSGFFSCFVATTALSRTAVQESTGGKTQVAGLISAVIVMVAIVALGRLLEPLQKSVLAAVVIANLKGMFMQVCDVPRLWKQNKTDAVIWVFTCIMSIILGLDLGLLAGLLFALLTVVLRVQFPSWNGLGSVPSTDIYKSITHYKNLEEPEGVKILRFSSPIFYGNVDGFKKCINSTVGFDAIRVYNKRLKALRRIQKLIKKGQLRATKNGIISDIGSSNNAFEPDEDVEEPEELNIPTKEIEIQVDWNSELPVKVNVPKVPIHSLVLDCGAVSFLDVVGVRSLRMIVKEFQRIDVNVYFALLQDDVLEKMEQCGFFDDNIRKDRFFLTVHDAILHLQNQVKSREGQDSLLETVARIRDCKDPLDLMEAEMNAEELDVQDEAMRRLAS
Summary of the method: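 Fischer rat thyroid cells stably co-expressing murine pendrin and the halide-sensing YFP variant were used for Cl–/I– exchange. An I–-containing solution was added to the cells, and exchange was followed as the rate of fluorescence decrease. Inhibition was read as a slower decline in fluorescence.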

Pendrin [2] = target: T2, Pendrin (Homo sapiens, UniProt O43511); assay: Inhibition of human PDS stably expressed in FRT cells coexpressing EYFP-H148Q/I152L/F46L assessed as reduction in I-/Cl- exchange incubated for 10 mins by fluorescence based assay; type: cell-based
T2 sequence (O43511 whole entry): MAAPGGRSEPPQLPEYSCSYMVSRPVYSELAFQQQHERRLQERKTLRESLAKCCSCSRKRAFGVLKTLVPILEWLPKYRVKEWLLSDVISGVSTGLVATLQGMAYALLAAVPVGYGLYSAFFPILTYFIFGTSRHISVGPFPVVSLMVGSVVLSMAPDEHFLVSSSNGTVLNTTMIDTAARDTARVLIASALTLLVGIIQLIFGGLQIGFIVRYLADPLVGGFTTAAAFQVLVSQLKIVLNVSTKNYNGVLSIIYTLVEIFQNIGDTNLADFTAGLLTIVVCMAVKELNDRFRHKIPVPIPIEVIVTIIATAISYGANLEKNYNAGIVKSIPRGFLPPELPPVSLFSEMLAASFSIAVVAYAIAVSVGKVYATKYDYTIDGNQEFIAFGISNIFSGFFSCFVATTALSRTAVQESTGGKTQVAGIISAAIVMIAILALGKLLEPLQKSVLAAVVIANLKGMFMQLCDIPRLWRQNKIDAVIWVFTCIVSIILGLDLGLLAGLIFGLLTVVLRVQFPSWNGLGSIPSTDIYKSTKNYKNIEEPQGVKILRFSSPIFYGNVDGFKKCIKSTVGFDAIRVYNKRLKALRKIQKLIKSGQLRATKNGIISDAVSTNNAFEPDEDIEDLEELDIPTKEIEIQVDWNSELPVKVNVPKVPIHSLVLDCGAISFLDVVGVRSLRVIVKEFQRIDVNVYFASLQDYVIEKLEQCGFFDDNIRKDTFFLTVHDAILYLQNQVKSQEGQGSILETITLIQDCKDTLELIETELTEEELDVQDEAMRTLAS

With `Cn1nc(COc2cc(F)cc(F)c2)c2c1CCN(S(=O)(=O)c1ccc(Cl)cc1)C2` the IC50 (Pendrin [1]) was > 10 µM.

With `Cn1nc(COc2cc(F)cc(F)c2)c2c1CCN(C(=S)NC1CCCCC1)C2` the IC50 (Pendrin [1]) was > 10 µM.

`Cn1nc(COc2cc(F)cc(F)c2)c2c1CCN(C(=O)NC(=O)c1ccccc1)C2` was tested, and the IC50 (Pendrin [1]) was > 10 µM.

With `Cn1nc(COc2cc(F)cc(F)c2)c2c1CCN(C(=O)NC1CCCCC1)C2` the IC50 (Pendrin [1]) was > 10 µM.

With `CC(C)NC(=O)N1CCc2c(c(COc3cc(F)cc(F)c3)nn2C)C1` the IC50 (Pendrin [1]) was > 10 µM.

`CCN(CC)S(=O)(=O)N1CCc2c(c(COc3cc(F)cc(F)c3)nn2C)C1` was tested, and the IC50 (Pendrin [1]) was > 10 µM.

In the case of `CCOC(=O)c1nn(C)c2c1CN(C(=O)Nc1ccc(Cl)cc1)CC2`, the IC50 (Pendrin [1]) is reported as > 10 µM.

`CN(C)c1ccc(NC(=S)N2CCc3c(c(COc4cc(F)cc(F)c4)nn3C)C2)cc1` was tested, and the IC50 (Pendrin [1]) was > 10 µM.

For `Cn1nc(C(=O)O)c2c1CCN(C(=O)Nc1ccc(Cl)cc1)C2`, the IC50 (Pendrin [1]) was > 10 µM.

For `Cn1nc(COc2cc(F)cc(F)c2)c2c1CCN(C(=S)Nc1ccc(Cl)cc1)C2`, the IC50 (Pendrin [1]) was > 10 µM.

For `Cn1nc(COc2cc(F)cc(F)c2)c2c1CCN(S(=O)(=O)c1ccc(C(F)(F)F)cc1)C2`, the IC50 (Pendrin [1]) was > 10 µM.

Work on `Cn1nc(COc2ccc(F)c(F)c2)c2c1CCN(C(=O)Nc1ccc(Cl)cc1)C2` yielded an IC50 (Pendrin [1]) of 4.6 µM.

For `Cn1nc(COc2cc(F)cc(F)c2)c2c1CCN(C(=O)Nc1ccc(Br)cc1)C2`, the IC50 (Pendrin [1]) was 3.3 µM.

`Cn1nc(COc2cc(F)cc(F)c2)c2c1CCN(C(=O)Nc1ccc(Cl)cc1)C2` gave an IC50 (Pendrin [1]) of 3.1 µM.

Work on `Cn1nc(COc2cc(F)c(F)c(F)c2)c2c1CCN(C(=O)Nc1ccc(Cl)cc1)C2` yielded an IC50 (Pendrin [1]) of 3.3 µM.

Work on `Cn1nc(COc2cccc(F)c2)c2c1CCN(C(=O)Nc1ccc(Cl)cc1)C2` yielded an IC50 (Pendrin [2]) of 7 µM.

In the case of `Cn1nc(COc2cc(F)cc(F)c2)c2c1CCN(S(C)(=O)=O)C2`, the IC50 (Pendrin [1]) is reported as > 10 µM.
